The record followed here is paper PMC9416874 (Carbohydrate research, 2014).

The target in series [1] is T1, Psp2,6ST(15–501)-His6 (Photobacterium sp. JT-ISH-224, UniProt A8QYL1, A366G).
T1 sequence (A8QYL1 15-501 A366G): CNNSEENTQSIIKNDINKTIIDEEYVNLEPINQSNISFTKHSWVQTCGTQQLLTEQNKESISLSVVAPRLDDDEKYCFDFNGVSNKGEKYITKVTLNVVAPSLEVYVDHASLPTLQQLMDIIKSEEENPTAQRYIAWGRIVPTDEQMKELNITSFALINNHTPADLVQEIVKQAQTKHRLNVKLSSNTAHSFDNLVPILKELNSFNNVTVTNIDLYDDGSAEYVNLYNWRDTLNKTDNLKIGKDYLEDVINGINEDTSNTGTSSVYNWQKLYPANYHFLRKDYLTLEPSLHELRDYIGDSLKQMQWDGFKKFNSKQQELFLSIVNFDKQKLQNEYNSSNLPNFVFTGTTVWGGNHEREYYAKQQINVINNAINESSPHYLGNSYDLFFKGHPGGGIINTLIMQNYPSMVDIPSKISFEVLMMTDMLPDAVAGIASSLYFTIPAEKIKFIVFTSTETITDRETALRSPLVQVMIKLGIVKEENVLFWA
Description: sialyltransfer, HPLC with fluorescence detection, Michaelis-Menten fit. It counts as biochemical. The note with it: 20 °C, labelled compound.

Series [2] addresses T2, His6-Pd2,6ST(16–497) (Photobacterium damselae, UniProt O66375).
T2 sequence (O66375 16-497): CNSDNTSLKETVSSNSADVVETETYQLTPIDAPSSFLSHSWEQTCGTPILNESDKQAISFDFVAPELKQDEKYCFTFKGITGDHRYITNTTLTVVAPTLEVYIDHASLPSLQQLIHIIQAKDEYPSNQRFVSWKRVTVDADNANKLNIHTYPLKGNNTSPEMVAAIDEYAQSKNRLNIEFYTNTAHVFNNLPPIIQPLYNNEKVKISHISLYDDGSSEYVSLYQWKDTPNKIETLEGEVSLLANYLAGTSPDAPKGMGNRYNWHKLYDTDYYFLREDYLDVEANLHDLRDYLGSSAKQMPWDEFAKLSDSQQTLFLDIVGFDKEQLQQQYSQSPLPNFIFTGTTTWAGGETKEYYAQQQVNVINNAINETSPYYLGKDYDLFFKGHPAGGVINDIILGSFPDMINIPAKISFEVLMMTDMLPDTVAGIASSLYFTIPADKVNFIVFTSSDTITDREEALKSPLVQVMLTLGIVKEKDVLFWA
Nature of the series: donor hydrolysis, capillary electrophoresis, Michaelis-Menten fit. It counts as biochemical. To be noted: donor hydrolysis (water as acceptor); pH 8.0; 37 °C. The essentials: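 Recombinant enzyme (6 μM) was incubated with CMP-Neu5Ac (10, 20, 40, 60, 80 and 100 mM) in 200 mM Tris-HCl pH 8.0 for 20 min, with no acceptor, in duplicate. Reactions were stopped with ethanol and centrifuged. Supernatants were run by capillary electrophoresis in 25 mM sodium tetraborate pH 9.4, with PDA detection at 200 and 254 nm. Kinetic parameters came from a Michaelis-Menten fit of the duplicate means.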

Substrate in series [3]: CC(=O)N[C@H]1[C@H]([C@H](O)[C@H](O)CO)O[C@](OP(=O)(O)OC[C@H]2O[C@@H](n3ccc(N)nc3=O)[C@H](O)[C@@H]2O)(C(=O)O)C[C@@H]1O
Nature of the series: donor hydrolysis, capillary electrophoresis, Michaelis-Menten fit. It is filed as biochemical, Photobacterium sp. JT-ISH-224. To be noted: donor hydrolysis (water as acceptor), pH 8.0, 20 °C.

Substrate in series [4]: Cc1cc(=O)oc2cc(O[C@@H]3O[C@H](CO)[C@@H](O[C@@H]4O[C@H](CO)[C@H](O)[C@H](O)[C@H]4O)[C@H](O)[C@H]3O)ccc12
Description: sialyltransfer, HPLC with fluorescence detection, Michaelis-Menten fit. It counts as biochemical, Photobacterium sp. JT-ISH-224. The note with it: CMP-Neu5Ac 1.0 mM, pH 8.0, 20 °C.

Substrate in series [5]: CC(=O)N[C@H]1[C@H]([C@H](O)[C@H](O)CO)O[C@](OP(=O)(O)OC[C@H]2O[C@@H](n3ccc(N)nc3=O)[C@H](O)[C@@H]2O)(C(=O)O)C[C@@H]1O
The description is as above. It counts as biochemical, Photobacterium sp. JT-ISH-224. To be noted: LacβMU 1.0 mM as acceptor, pH 8.0, 20 °C.

Take GalNAcα2AA: the Km in series [1] (CMP-Neu5Ac 4.0 mM, pH 5.0) was 5.5 ± 1 mM.

Take `CC(=O)N[C@H]1[C@H]([C@H](O)[C@H](O)CO)O[C@](OP(=O)(O)OC[C@H]2O[C@@H](n3ccc(N)nc3=O)[C@H](O)[C@@H]2O)(C(=O)O)C[C@@H]1O` [CMP-Neu5Ac]: the “Km (mM)” value in series [2] is given as “(1.8±0.4)×10 mM”.

As for `CC(=O)N[C@H]1[C@@H](O[C@H](C)[C@H](N)C(=O)O)O[C@H](CO)[C@H](O)[C@@H]1O` [GalNAcαThr], in series [1] (CMP-Neu5Ac 4.0 mM, pH 8.0), the Km was 7.2 ± 3 mM.

`CC(=O)N[C@H]1[C@@H](OC[C@H](N)C(=O)O)O[C@H](CO)[C@H](O)[C@@H]1O` [GalNAcαSer]: the Km in series [1] (CMP-Neu5Ac 2.0 mM, pH 8.0) was 1.7 ± 0.7 mM.

B1: Psp2,6ST(15–501)-His6 (Photobacterium sp. JT-ISH-224) (protein)
chain: CNNSEENTQSIIKNDINKTIIDEEYVNLEPINQSNISFTKHSWVQTCGTQQLLTEQNKESISLSVVAPRLDDDEKYCFDFNGVSNKGEKYITKVTLNVVAPSLEVYVDHASLPTLQQLMDIIKSEEENPTAQRYIAWGRIVPTDEQMKELNITSFALINNHTPADLVQEIVKQAQTKHRLNVKLSSNTAHSFDNLVPILKELNSFNNVTVTNIDLYDDGSAEYVNLYNWRDTLNKTDNLKIGKDYLEDVINGINEDTSNTGTSSVYNWQKLYPANYHFLRKDYLTLEPSLHELRDYIGDSLKQMQWDGFKKFNSKQQELFLSIVNFDKQKLQNEYNSSNLPNFVFTGTTVWAGNHEREYYAKQQINVINNAINESSPHYLGNSYDLFFKGHPGGGIINTLIMQNYPSMVDIPSKISFEVLMMTDMLPDAVAGIASSLYFTIPAEKIKFIVFTSTETITDRETALRSPLVQVMIKLGIVKEENVLFWA
As for B1, in series [3], the kcat was 4.83 ± 0.5 s⁻¹ and the kcat/Km stood at 283 M⁻¹ s⁻¹.

B2: Psp2,6ST(15–501)-His6 (Photobacterium sp. JT-ISH-224; A366G) (protein)
chain: CNNSEENTQSIIKNDINKTIIDEEYVNLEPINQSNISFTKHSWVQTCGTQQLLTEQNKESISLSVVAPRLDDDEKYCFDFNGVSNKGEKYITKVTLNVVAPSLEVYVDHASLPTLQQLMDIIKSEEENPTAQRYIAWGRIVPTDEQMKELNITSFALINNHTPADLVQEIVKQAQTKHRLNVKLSSNTAHSFDNLVPILKELNSFNNVTVTNIDLYDDGSAEYVNLYNWRDTLNKTDNLKIGKDYLEDVINGINEDTSNTGTSSVYNWQKLYPANYHFLRKDYLTLEPSLHELRDYIGDSLKQMQWDGFKKFNSKQQELFLSIVNFDKQKLQNEYNSSNLPNFVFTGTTVWGGNHEREYYAKQQINVINNAINESSPHYLGNSYDLFFKGHPGGGIINTLIMQNYPSMVDIPSKISFEVLMMTDMLPDAVAGIASSLYFTIPAEKIKFIVFTSTETITDRETALRSPLVQVMIKLGIVKEENVLFWA
As to B2, in series [4], the Km entry is on record as “(4.1±0.4)×10^−1 mM”, the kcat was determined as 1.67 ± 0.167 s⁻¹ and the kcat/Km stood at 4000 M⁻¹ s⁻¹. Moreover, in series [5], the Km result is “(6.3±0.5)×10^−1 mM”, the kcat came out at 2.17 ± 0.167 s⁻¹ and the kcat/Km amounted to 3500 M⁻¹ s⁻¹.
